From PubChem BioAssay AID2052 (NMMLSC, 2009)
Among all 330,000 compounds or so, about 220 (0.067%) were called active.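 How the source made its calls: active means response, share of CD8 T cells binding vesicles, and their 90th percentile fluorescence all below set limits (cut at about 80% in these data, passing the limit was not always enough); inactive means the rest, inconclusive results apart.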 The full list was thinned out, with actives kept by preference.

Assay: murine CD8 T cell vesicle adhesion modulation – mouse 2C CD8+ T cells, flow cytometry, primary screen (AID 2052);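 on double positive events: binding gate set so that unloaded-vesicle control wells show 10% double positive cells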;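 on response (vesicle binding): values below 100% mean blocked vesicle binding to the CD8+ T cells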
Settings: 2C CD8+ T cell-vesicle binding, at 7 µM, stronger effect = lower value; double positive events: measured here: CD8+ vesicle-bound cell fraction
Procedure, shortened: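 Assay system – 2C mouse CD8+ T cells · Also added – QL9-loaded Drosophila micro-vesicles · Timing – Cell–vesicle co-incubation 1.5 h at 37 °C, staining 20 min on ice · Signal – flow cytometry of vesicle-bound cells · Measure – percent CD8+ FL2 mean versus row control · Controls – Peptide-free naked vesicles (low) and QL9 vesicles with 0.7% DMSO vehicle (high)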

Row | Compound | double positive events | response (vesicle binding)
1 | NC(=O)C[C@@H]1NC(=O)CNC(=O)c2cc([N+](=O)[O-])cc(I)c2NCCC(C(N)=O)NC1=O (some centres undefined) | 24.2% | 474% (inactive)
2 | CC1(C)CC(CNCCC(c2ccc(F)cc2)c2ccco2)CCO1 (centres undefined) | 39.3% | 172% (inactive)
3 | O=C(NCc1ccncc1)C1CCCN(S(=O)(=O)c2ccc(Br)cc2)C1 (centres undefined) | 50.3% | 342% (inactive)
4 | CCc1ccccc1NC(=O)[C@@H]1CCC(=O)N1C1OC(=O)c2c1ccc(OC)c2OC (some centres undefined) | 15.9% | 194% (inactive)
5 | Cc1sc2ncnc(N3CCC(C(=O)NNC(=O)c4ccc(F)cc4)CC3)c2c1C | 64.9% | 227% (inactive)
6 | C/C(=N\N(C)C)c1ccc(OCCOc2ccc([N+](=O)[O-])cc2)cc1 | 36.6% | 389% (inactive)
7 | CCOC(=O)c1cccc(NC(=O)C2CCCN(S(=O)(=O)c3cnc[nH]3)C2)c1 (centres undefined) | 47.8% | 586% (inactive)
8 | C/C=C/c1ccc(OCC(=O)NNC(=O)CN(C)S(=O)(=O)c2ccc(C)cc2)c(OC)c1 | 47.4% | 180% (inactive)
9 | CN(C)C(CNC(=O)c1ccc(OCc2cn3ccccc3n2)cc1)c1ccco1 (centres undefined) | 23.9% | 416% (inactive)
10 | NS(=O)(=O)c1cc(Cl)c(Cl)c(S(N)(=O)=O)c1 | 42.1% | 570% (inactive)
11 | O=C(COc1ccccc1)Nc1ccc(N2CCN(C(=O)c3cccs3)CC2)cc1 | 4.1% | 606% (inactive)
12 | COC(=O)c1ccc(C2NC(=O)NC(C)=C2C(=O)N(C)C)cc1 (centres undefined) | 31.3% | 393% (inactive)
13 | CCc1ccc(CNC(=O)C2CCN(c3nnc(C)c4c(C)n(-c5ccc(C)cc5)nc34)CC2)cc1 | 10.5% | 623% (inactive)
14 | O=C(COC(=O)CC1CC2CCC1C2)NC(=O)NC1CCCC1 (centres undefined) | 20.7% | 248% (inactive)
15 | O=C(CSc1nc2ccccc2c(=O)n1-c1ccccc1F)N1CCOCC1 | 37.3% | 244% (inactive)
16 | CC(=O)c1cccc(NC(=O)CN2C(=O)c3cccnc3Oc3ccc(Cl)cc32)c1 | 54.8% | 668% (inactive)
17 | Nc1ccc(OCC(O)C[n+]2ccc(CCS(=O)(=O)[O-])cc2)cc1 (centres undefined) | 20.9% | 319% (inactive)
18 | Nn1c(SCC(=O)Nc2nccs2)nncc1=O | 30.5% | 224% (inactive)
19 | CCOc1ccc(NC(=O)CC2C(=O)N(c3ccccc3)C(=O)N2CCOC)cc1 (centres undefined) | 22.1% | 526% (inactive)
20 | O=C(O)c1[nH]c2ccccc2c1C(c1cccc(O)c1)c1c(C(=O)O)[nH]c2ccccc12 | 36.2% | 361% (inactive)
21 | O=C1CC(Sc2ncn[nH]2)C(=O)N1c1ccccc1 (centres undefined) | 46.5% | 391% (inactive)

Row | Compound | double positive events | response (vesicle binding)
22 | CCNC(=O)Nc1ccc(S(=O)(=O)Nc2cnc(C)nc2C)cc1 | 18.1% | 230% (inactive)
23 | Cc1cc(C)cc(NC(=O)NC2CCN(CC(=O)Nc3cccc(Cl)c3C)CC2)c1 | 43.5% | 437% (inactive)
24 | Cc1cc(Br)ccc1NC(=O)CN(C)C(=O)CN1C(=O)NC2(CCCC2)C1=O | 8.3% | 215% (inactive)
25 | CC1(C)C2CC=C(/C=N/NC(=O)C3CC3)C1C2 (centres undefined) | 55.1% | 548% (inactive)
26 | COc1ccc(C(=O)CC(=O)C(=O)Nc2cc([N+](=O)[O-])ccc2OC)cc1 | 13.4% | 256% (inactive)
27 | Cc1ccc(N2CC(C(=O)NCCS(=O)(=O)N3CCN(c4ccccc4)CC3)CC2=O)cc1 (centres undefined) | 11% | 383% (inactive)
28 | Cc1noc(C)c1CSc1nnc2ccc3ccccc3n12 | 43.2% | 196% (inactive)
29 | CC(=O)c1cc(-c2ccccc2)n(CCC(=O)NC2CCCCCC2)c1C | 47.9% | 183% (inactive)
30 | CCOC(=O)C(=CNNc1ccsc1C(=O)OC)C(=O)OCC | 17.6% | 541% (inactive)
31 | C=CC[C@@H](CC(=O)N[C@@H](CO)Cc1ccccc1)C(=O)NCCOC(=O)[C@@H](CC=C)CC(=O)OC(C)(C)C | 13.7% | 321% (inactive)
32 | Cc1c(OC(C)C(=O)NCC2CCC(C(=O)O)CC2)ccc2c1oc(=O)c1ccccc12 (centres undefined) | 55.9% | 184% (inactive)
33 | O=C1C(=O)N(CCN2CCOCC2)C(c2cccc(Cl)c2)/C1=C(/O)c1ccc2c(c1)OCO2 (centres undefined) | 10.1% | 653% (inactive)
34 | CC(/C=C/C1(O)C(C)CC(=O)CC1(C)C)OC1OC(CO)C(O)C(O)C1O (centres undefined) | 38.7% | 185% (inactive)
35 | CC(C)(C)c1cc(P(=O)(c2ccccc2)c2ccccc2)ccc1O | 28.1% | 82.3% (inactive)
36 | Cc1ccc(-n2nc3c(c2NC(=O)CCC2CCCCC2)CS(=O)C3)cc1 (centres undefined) | 41.6% | 834% (inactive)
37 | COc1ccc(N(CC(=O)Nc2ccc(C)cc2C)S(=O)(=O)c2ccccc2[N+](=O)[O-])c(OC)c1 | 61.2% | 182% (inactive)
38 | O=C(Nc1ccc(CSc2ccccc2)cc1)c1ccc(CN2CCOCC2)cc1 | 48.3% | 264% (inactive)
39 | COc1ccc(C(=O)NCc2ccc(C)cc2)cc1S(=O)(=O)N1CCCC1 | 47.1% | 276% (inactive)
40 | CSc1ccccc1C(=O)OCC(=O)N1CCN(C(C)=O)CC1 | 34.9% | 823% (inactive)
41 | CCCCCC1CCC(c2nnc(SCC(C)=O)o2)CC1 (centres undefined) | 19.4% | 214% (inactive)
42 | Cc1cc(Cl)ccc1C(=O)C1CCCN(C(=O)CCN2CCCO2)C1 (centres undefined) | 23.8% | 257% (inactive)

Row | Compound | double positive events | response (vesicle binding)
43 | Cc1c(Br)c([N+](=O)[O-])nn1CC(=O)N1CCN(Cc2ccccc2)CC1 | 63% | 210% (inactive)
44 | Cc1cccc(C(=O)NCc2nnc(SC(C)C(=O)Nc3nnc(C)s3)n2C)c1 (centres undefined) | 13.6% | 258% (inactive)
45 | Cc1c(NC(=O)CN2C(=O)C(=O)N(Cc3ccccc3)C2=O)c(=O)n(-c2ccccc2)n1C | 54.7% | 606% (inactive)
46 | O=C(NC1CCCC1)C(c1c(F)cccc1Cl)N(C(=O)c1csnn1)C1CC1 (centres undefined) | 17.4% | 421% (inactive)
47 | NC(=O)Nc1ccccc1C(=O)NCCc1ccccc1 | 0% | 0% (active)
48 | CC(C)OP(=O)(OC(C)C)C(Nc1ccccc1)c1cccc([N+](=O)[O-])c1 (centres undefined) | 20.7% | 684% (inactive)
49 | CCOC(=O)C1CCN(C(=O)C2(NC(=O)Nc3cccc(F)c3)CCCCC2)CC1 | 36.4% | 360% (inactive)
50 | CCOC(CNC(=O)C1CCN(S(=O)(=O)c2ccc3nc4c(c(C(=O)O)c3c2)CC(C)CC4)CC1)OCC (centres undefined) | 3.9% | 171% (inactive)
51 | Cc1cc(C(=O)N2CCN(c3ccccn3)CC2)c(C)o1 | 21% | 214% (inactive)
52 | CN(C)/C=C(/C(=O)c1ccc(Cl)cc1)S(=O)(=O)c1ccccc1 | 37.1% | 209% (inactive)
53 | CC(C)c1ccc(N(C(=O)c2ccco2)C(C(=O)NC2CCCC2)c2cccnc2)cc1 (centres undefined) | 19.1% | 176% (inactive)
54 | CC(=O)Nc1nc2c(s1)C(=O)NCC(C)(C)C2 | 50.4% | 439% (inactive)
55 | Cn1nc(C(F)(F)F)c2cc(NC(=O)OCC(C)(C)C)sc21 | 43.1% | 197% (inactive)
56 | CSc1sc(C(=O)NNC(=O)c2ccc(Cl)cc2)c2c1C=CCC2 | 57.7% | 168% (inactive)
57 | CN(C)N=Nc1ccc2nc[nH]c2c1 | 13.7% | 692% (inactive)
58 | CCC(CC)C(=O)Nc1cc(C(=O)OC)cc(C(=O)OC)c1 | 23.6% | 410% (inactive)
59 | CC1=C(C(N)=O)C(c2sccc2C)n2nnnc2N1 (centres undefined) | 23.4% | 292% (inactive)
60 | CN1C(C(=O)NCC2CC2)CC2Cn3c(nc4ccccc43)C21 (centres undefined) | 12.7% | 473% (inactive)
61 | CS(=O)(=O)N1CCc2cc(C(=O)Nc3ccccc3Br)ccc21 | 35.6% | 198% (inactive)
62 | Cc1ccc(S(=O)(=O)NCCC(=O)NC2CCN(Cc3ccccc3)CC2)cc1 | 42.6% | 256% (inactive)
63 | Cc1ccc(C)c2[nH]c(=O)c(CCNC(=O)CC(C)C)cc12 | 38.5% | 832% (inactive)

Row | Compound | double positive events | response (vesicle binding)
64 | CC(NC(=S)Nc1ccccc1)C1COc2ccccc2O1 (centres undefined) | 63% | 843% (inactive)
65 | CCc1nnc(NC(=O)CSc2nc(SC)ns2)s1 | 35.8% | 236% (inactive)
66 | CCCC(CCC(=O)OC)(C(=O)OCC)c1csc(N)n1 (centres undefined) | 19.7% | 485% (inactive)
67 | Cc1cc(C)n(C(=O)c2ccc(C)c(S(=O)(=O)N3CCOCC3)c2)n1 | 54% | 212% (inactive)
68 | CCn1cc(C(=O)N2CC=C(c3ccccc3)CC2)c(=O)c2ccc(C)nc21 | 1.9% | 79.1% (inactive)
69 | CC1=C(C(=O)OC2CCCCC2)C(c2ccccc2F)NC(=O)N1 (centres undefined) | 33.6% | 167% (inactive)
70 | COc1ccc(/C=C2\N=C3CCCN3C2=O)cc1 | 16.6% | 231% (inactive)
71 | Cc1cc(C)c(S(=O)(=O)c2cc(F)ccc2C)c(=O)[nH]1 | 44.2% | 185% (inactive)
72 | CC1(C)CC(=O)C=C(N2CCOCC2)C1 | 19.8% | 266% (inactive)
73 | COC/C=C/C1=CC2=CC(=O)C(C)(OC(=O)CCC(=O)OC)C(=O)C2=CO1 (centres undefined) | 30.4% | 292% (inactive)
74 | CCCCOc1ccc(NC(=O)CSCC(=O)OCC)cc1 | 29.6% | 186% (inactive)
75 | Cc1nc2ccc(C(=O)N(C)CC3CCCN(CCc4ccc(Cl)cc4)C3)cc2[nH]1 (centres undefined) | 20.7% | 442% (inactive)
76 | CC1CCc2sc(C(=O)NCC(c3ccco3)N3CCCCC3)cc2C1 (centres undefined) | 29.9% | 209% (inactive)
77 | Cc1ccc(Cl)c(OCC(=O)N(C)CC(=O)Nc2ccc(N3CCOCC3)cc2)c1 | 61.8% | 424% (inactive)
78 | O=C(c1ccc2c(c1)OCO2)N1CCN(C(=O)c2ccco2)CC1 | 35.9% | 148% (inactive)
79 | O=C(c1ccco1)N1CCN(CCOc2ccccc2)CC1 | 23.1% | 301% (inactive)
80 | CN(c1ccccc1)S(=O)(=O)c1cccc(NC(=O)Cc2ccc(Cl)cc2)c1 | 40.2% | 419% (inactive)
81 | Cc1cccc(C(=O)N2CCCC(Nc3ccc(C(C)C)cc3)C2)n1 (centres undefined) | 11.9% | 567% (inactive)
82 | O=C(Nc1ccc(N2CCCCC2)cc1)c1cc(S(=O)(=O)N2CCOCC2)ccc1F | 40.6% | 316% (inactive)
